{"data": "Experimental data pooled from the literature", "target": "Dual specificity protein kinase CLK2 (CLK2, Homo sapiens, UniProt P49760)", "method": "competition with immobilised ligand", "note": "Compare with care: the assays were run in different laboratories."}
{"SMILES": "FC(F)(F)Oc1cccc(-c2cnc3ccc(-c4ccncc4)nn23)c1", "read-out": "cell-free assay", "tested at": "5 µM", "remaining binding [%]": 6.2}
{"SMILES": "C=CC(=O)N1CCC(C(=O)NCC(=O)N2CCN(c3nc(-c4cnc(N)nc4C(F)F)nc(N4CCOCC4)n3)CC2)CC1", "read-out": "binding", "tested at": "1 µM", "remaining binding [%]": 91}
{"SMILES": "O=C(c1ccc(Nc2ncc(Cl)c(-c3ccc(Cl)s3)n2)cc1)N1CCC(N2CCCC2)CC1", "read-out": "binding", "tested at": "1 µM", "remaining binding [%]": 5.2}
{"SMILES": "CCN1CCN(Cc2ccc(C(=O)Nc3ccc(C)c(Oc4ccc5c(c4)CC(=O)N5)c3)cc2C(F)(F)F)CC1", "read-out": "binding", "tested at": "1 µM", "remaining binding [%]": 100}
{"SMILES": "COc1cnc(Nc2cccc(S(N)(=O)=O)c2)nc1N1CCN(c2ccccc2)CC1", "read-out": "binding", "tested at": "1 µM", "remaining binding [%]": 99}
{"SMILES": "C[C@@H](c1ccc(-n2cnc3c(N)ncnc32)cc1)N1CCc2nn(C)c(Cc3ccccc3)c2C1=O", "read-out": "binding", "tested at": "0.1 µM", "remaining binding [%]": 79}
{"SMILES": "C[C@H](NC(=O)c1cnc2n1[C@](C)(Cc1ccc(C#N)cc1)C(=O)N2c1cc(Cl)c(F)c(Cl)c1)C(=O)NC1(c2ccccn2)CC1", "read-out": "cell-free assay", "tested at": "1 µM", "remaining binding [%]": 97}
{"SMILES": "O=C(NCCCN1CCOCC1)c1ccc(Nc2nccc(-c3cc4ccccc4s3)n2)cc1", "read-out": "binding", "tested at": "1 µM", "remaining binding [%]": 28}
{"SMILES": "Nc1c(C(=O)NCc2ccc(C(=O)NCCCC3CCCCC3)cc2)cnn1-c1ccccc1", "read-out": "cell-free assay", "tested at": "0.1 µM", "remaining binding [%]": 100}
{"SMILES": "CN(CCCC(F)(F)F)c1nccc(-c2cnn3ncccc23)n1", "read-out": "binding", "tested at": "1 µM", "remaining binding [%]": 47}
{"SMILES": "Cc1cc(C)c(-n2ccn3nc(-c4cccnc4)cc23)cc1NC(=O)c1cc(C#N)cc(S(F)(F)(F)(F)F)c1", "read-out": "cell-free assay", "tested at": "0.1 µM", "remaining binding [%]": 91}
{"SMILES": "O=C(c1ccc(Nc2ncc(Cl)c(-c3cc4ccccc4s3)n2)cc1)N1CCC(N2CCCC2)CC1", "read-out": "binding", "tested at": "1 µM", "remaining binding [%]": 6.7}
{"SMILES": "CC(=O)C1=C(C)N(c2cccc(C(F)(F)F)c2)C(=O)N[C@@H]1c1ccc(C#N)nc1", "read-out": "cell-free assay", "tested at": "1 µM", "remaining binding [%]": 100}
{"SMILES": "O=C(Nc1c[nH]nc1C(=O)NC1CCNCC1)c1cc(F)cc(F)c1", "read-out": "binding", "tested at": "1 µM", "remaining binding [%]": 100}
